For test [1], the system named is J774.A1. In words: Inhibition of caspase-1 recruitment to inflammasome in LPS-primed immortalized mouse […] cells assessed as nigericin-induced colocalization of caspase-1 and ASC at 5 uM by immunostaining based confocal microscopy. Format: functional, cell-based. An outline of the steps:
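Caspase-1 and ASC colocalization: Pearson's correlation coefficient calculated in 20 to 25 randomly selected cells.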

The next test deals with BMDM. Description: Inhibition of pyroptosis in LPS-primed C57BL/6 mouse primary BMDM assessed as effect on nigericin-induced cell morphological changes at 5 uM by propidium iodide staining based confocal microscopy. Format: functional. In a few lines: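 Primary BMDM and J774A.1 cells treated with LPS and nigericin. Swelling, bubble formation and propidium iodide uptake visualized by epifluorescence microscopy.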

For test [2], the system named is J774.A1. In words: Inhibition of pyroptosis in LPS-primed immortalized mouse […] cells assessed as reduction in poly (dA:dT) induced […] secretion by ELISA. The format is functional, cell-based. In a few lines:
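J774A.1 cells stimulated with flagellin or poly(dA:dT). IL-1β release measured by ELISA. Mean ± SEM, n ≥ 3 independent experiments.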

In another test the target is T1, Caspase-1 (Mus musculus) (UniProt P29452).
T1 sequence (whole entry): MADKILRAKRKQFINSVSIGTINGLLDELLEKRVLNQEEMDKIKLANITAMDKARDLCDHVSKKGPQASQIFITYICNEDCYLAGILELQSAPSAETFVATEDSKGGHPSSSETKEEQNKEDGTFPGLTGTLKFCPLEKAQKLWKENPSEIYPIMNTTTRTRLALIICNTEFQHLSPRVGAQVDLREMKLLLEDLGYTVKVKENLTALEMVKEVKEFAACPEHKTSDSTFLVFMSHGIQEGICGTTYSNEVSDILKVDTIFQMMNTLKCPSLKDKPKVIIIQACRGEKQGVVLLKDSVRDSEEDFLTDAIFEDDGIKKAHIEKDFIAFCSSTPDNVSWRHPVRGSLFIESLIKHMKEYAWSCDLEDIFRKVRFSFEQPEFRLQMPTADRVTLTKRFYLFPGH
Description: Inhibition of caspase-1 activity in LPS-primed immortalized mouse […] cells assessed as reduction in nigericin-induced GSDMD cleavage at 5 uM by Western blot analysis. The format is cell-based. The conditions noted are these: J774.A1. An outline of the steps: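 Western blot for GSDMD cleavage in immortalized macrophages, with tubulin as loading control. Representative of n ≥ 3 independent experiments.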

Test [3] has as its target T2, Gasdermin-D (Homo sapiens) (UniProt P57764).
T2 sequence (whole entry): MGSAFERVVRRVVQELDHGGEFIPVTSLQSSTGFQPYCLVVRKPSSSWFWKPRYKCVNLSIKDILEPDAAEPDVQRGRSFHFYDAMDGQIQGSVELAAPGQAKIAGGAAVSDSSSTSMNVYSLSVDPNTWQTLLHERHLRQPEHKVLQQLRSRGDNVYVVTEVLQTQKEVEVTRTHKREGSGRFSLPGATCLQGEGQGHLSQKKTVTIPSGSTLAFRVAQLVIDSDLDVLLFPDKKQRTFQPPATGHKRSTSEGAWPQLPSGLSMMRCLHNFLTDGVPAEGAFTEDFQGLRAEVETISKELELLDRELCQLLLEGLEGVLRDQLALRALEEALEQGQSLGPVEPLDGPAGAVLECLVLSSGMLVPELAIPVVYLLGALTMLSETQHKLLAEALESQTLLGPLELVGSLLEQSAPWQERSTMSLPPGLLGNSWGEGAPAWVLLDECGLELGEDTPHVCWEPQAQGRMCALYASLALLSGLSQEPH
Description: Inhibition of N-terminal GSDMD p30 fragment-mediated pyroptotic-cell death in doxycyclin-treated human HEK293T cells assessed as cell death at 5 uM by LDH assay. Format: cell-based. Conditions: HEK-293T.

Test [4] deals with J774.A1. In words: Inhibition of pyroptosis in LPS-primed immortalized mouse […] cells followed by subsequent nigericin stimulation by imaging analysis. The format is functional, cell-based.
Test [5] deals with NACHT, LRR and PYD domains-containing protein 3 (Mus musculus) (UniProt Q8R4B8). In words: Activation of NLRP3 in LPS-primed C57BL/6 mouse primary BMDM transfected with eGFP-tagged ASC assessed as nigericin-induced ASC oligomerization by measuring speck formation at 5 uM by confocal microscopy. An outline of the steps: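 Primary macrophages transfected with an ASC-GFP plasmid, then given LPS and nigericin to induce ASC specks. Imaged by confocal microscopy.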

The term EC50 denotes the concentration at which the effect is half-maximal. Low values mean an effect from little substance, high ones a need for much substance.

The source made the active and inactive calls. No cut-off for these calls is given here.

Chain of NACHT, LRR and PYD domains-containing protein 3 (Mus musculus) (Q8R4B8 whole entry, the tested form may be a part): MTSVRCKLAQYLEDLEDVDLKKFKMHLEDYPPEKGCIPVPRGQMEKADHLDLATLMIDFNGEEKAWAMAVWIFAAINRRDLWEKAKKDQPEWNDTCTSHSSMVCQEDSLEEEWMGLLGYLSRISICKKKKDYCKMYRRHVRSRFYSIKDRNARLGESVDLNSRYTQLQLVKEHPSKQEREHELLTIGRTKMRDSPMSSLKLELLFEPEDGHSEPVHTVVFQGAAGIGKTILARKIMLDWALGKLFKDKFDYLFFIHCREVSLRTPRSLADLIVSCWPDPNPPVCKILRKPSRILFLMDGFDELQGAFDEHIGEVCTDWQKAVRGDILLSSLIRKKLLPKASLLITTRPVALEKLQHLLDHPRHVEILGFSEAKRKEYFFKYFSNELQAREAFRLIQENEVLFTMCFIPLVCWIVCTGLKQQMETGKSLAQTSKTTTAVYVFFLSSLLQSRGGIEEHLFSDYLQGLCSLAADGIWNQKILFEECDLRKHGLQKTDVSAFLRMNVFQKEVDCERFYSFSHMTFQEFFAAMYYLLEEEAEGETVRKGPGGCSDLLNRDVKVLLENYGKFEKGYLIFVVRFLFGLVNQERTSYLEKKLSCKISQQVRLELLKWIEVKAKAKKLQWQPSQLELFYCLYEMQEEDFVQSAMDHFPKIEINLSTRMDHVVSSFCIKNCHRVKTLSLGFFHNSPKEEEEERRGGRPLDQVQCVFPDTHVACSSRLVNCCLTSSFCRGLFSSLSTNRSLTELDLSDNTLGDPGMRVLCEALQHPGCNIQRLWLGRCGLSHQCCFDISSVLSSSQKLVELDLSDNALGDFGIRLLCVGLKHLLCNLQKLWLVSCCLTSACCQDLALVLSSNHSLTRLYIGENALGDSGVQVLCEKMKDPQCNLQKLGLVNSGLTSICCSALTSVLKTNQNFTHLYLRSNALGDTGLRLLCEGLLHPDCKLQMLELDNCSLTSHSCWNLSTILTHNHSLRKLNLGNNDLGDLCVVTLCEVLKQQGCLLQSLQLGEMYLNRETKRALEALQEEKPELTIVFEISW

As to `CCOC(CN1C(=O)C(NC(=O)Nc2ccc(C)cc2)(C(F)(F)C(=O)Nc2ccc(C)cc2)c2ccccc21)OCC` (configuration not stated), the inhibition entry in the test on J774.A1 [1], with BMDM, in the test with J774.A1 [2] and on Caspase-1 (Mus musculus) was “Active” throughout. The inhibition result in test [3] is “inactive”. In the test on J774.A1 [4], this compound yielded an EC50 of 5.5 µM. Further, the outcome in test [5] was inactive.
